The list is not random: actives were taken first. Their share in the collection is about 3.9%.
CHOP inh = CHOP inhibition in unfolded protein response; CHO-K1 CHOP-promoter luciferase, tunicamycin-induced, 15-18 h; inhibition, % at 10 µM; 220,000 tested, 3.8% active; AID 2732;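 active means compounds that reduced the stress-induced luciferase reporter signal by more than about 70% of percent inhibition, limit read from the data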;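 further: 0% = tunicamycin plus vehicle and 100% = wells without tunicamycin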
UPR CHOP act = apoptotic UPR (CHOP) activation. CHO-CHOP luciferase reporter, luminescence; percent of tunicamycin response over DMSO baseline. activation, % at 10 µM. 330,000 tested, 0.34% active. AID 449763;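 active means at 10 µM dose, activation of 40% or more, normalized to positive control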;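 further: 100% = tunicamycin at 10 µg/mL and 0% = DMSO alone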
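System: CHO CHOP reporter cells. Amount: 500 cells per well. Buffer or medium: F12 medium, 10% FBS. Compound dosing: one dose, 10 µM in 0.5% DMSO. Incubation: 6 h compound exposure at 37 °C after overnight seeding. Technique: Steady-Glo luciferase luminescence. Benchmarks: tunicamycin and DMSO controls.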
Jurkat NFkB inh = inhibitors of the PMA/ionomycin-induced NF-kB reporter in Jurkat cells; inhibition, % at 4 µM; AID 435003; 330,000 tested, 0.53% active; PMA/ionomycin-induced NF-kB luciferase reporter, luminescence; in the data active means inhibition above about 50%
UPR XBP1 act = activators of adaptive arm of unfolded protein response (XBP1); activation, % at 20 µM; 330,000 tested, 0.33% active; CHO-XBP1 luciferase reporter, IRE1-XBP1 UPR activation, luminescence; percent of tunicamycin response, DMSO as zero;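 active means versus positive control, 20 µM dose yields 30% or more activation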;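 further: 100% = tunicamycin at 10 µg/mL and 0% = DMSO only wells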
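Material: CHO cell line with stable XBP1 luciferase reporter; buffer or medium: F12 medium containing 10% fetal bovine serum; compound: single point, 20 µM final compound, 1% DMSO; incubation: 6 h treatment, 37 °C; measured by: glow luminescence from Steady-Glo reagent; evaluation: activation, % of tunicamycin; control set: tunicamycin high, DMSO low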
Gli-Sufu block = blocks Gli-Sufu signaling in a luciferase reporter; Sufu-KO-LIGHT fibroblasts, Gli luciferase reporter luminescence; inhibition, % at 5 µM; 340,000 tested, 0.74% active; AID 588413;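 active means inhibition above about 55%, limit read from the data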;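 further: 0% = DMSO-treated cells and 100% = wells with medium but no cells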
697 NFkB inh = inhibitors of the PMA/ionomycin-induced NF-kB reporter in 697 B cells; 697 B-cell NF-kB luciferase reporter, 16 h; inhibition, % at 4 µM; 330,000 tested, 0.33% active; AID 435022; in the data active means inhibition above about 35%
An asterisk follows results filed as active; . = no result given.

SMILES	CHOP inh	UPR CHOP act	Jurkat NFkB inh	UPR XBP1 act	Gli-Sufu block	697 NFkB inh
CCN1CCN(C(=O)CSc2cc(=O)n(C)c3ccccc23)CC1	21	2	8	1	6	14
O=C(CSc1cc(Cl)ccc1Cl)Nc1ccc(N2CCOCC2)cc1	.	0	-11	-2	-12	15
O=C(Nc1ccc(N=Nc2ccccc2)cc1)c1ccc(Cl)cc1Cl	77*	0	-2	-1	-7	6
Cc1ccc2nc(-c3cccnc3SCC(=O)N3c4ccccc4CC3C)[nH]c2c1 (centres undefined)	-17	2	-16	-3	-47	-14
CC(=O)Nc1sc(C)c(C)c1C(=O)OCCOc1ccccc1	.	9	-24	1	-21	-27
Oc1[nH]c2ccccc2c1C=Nc1ccc2c(c1)OCO2	42	6	-138	1	-144	-174
NC(=O)CC(NC(=O)c1ccc(Br)cc1)c1ccc(N2CCN(c3ccc(F)cc3)CC2)c([N+](=O)[O-])c1 (centres undefined)	93*	-1	10	-2	14	13
O=C(Nc1ncccc1O)c1ccc(Cl)c(S(=O)(=O)N2CCCCC2)c1	.	0	10	-2	-4	14
COC1=C(C)C(=O)C2=C(C1=O)C1C3CC4=C(C(=O)C(OC)=C(C)C4=O)C(CNC(=O)C(C)=O)N3C(C#N)C(C2)N1C (centres undefined)	.	.	.	.	81*	.
CCCc1nnc(NC(=O)CCC(=O)N2CCN(Cc3cc(F)ccc3OC)CC2)s1	.	3	13	-4	6	3
N#C/C=C(/N)N1CCN(c2ccc(Cl)c(Cl)c2)CC1	80*	-1	-16	-4	4	0
CCOC(=O)c1c(C)oc2c1C(=O)c1ccccc1C2=O	42	2	21	2	-4	10
CCc1ccccc1-n1nnc(-c2ccccc2)n1	.	2	2	-1	-1	29
Cc1cc([N+](=O)[O-])nn1CCCC(=O)Nc1cc(Oc2ccccc2)cc([N+](=O)[O-])c1	74*	1	2	-3	9	0
CC(C)c1ccc(S(=O)(=O)Nc2ccc(SC(F)F)cc2)cc1	101*	0	-4	0	26	-19
Cc1cc(C)c(NC(=O)COc2cccnc2[N+](=O)[O-])c(C)c1	.	1	4	-3	4	-6
Cn1nc(C(=O)N2CCN(c3ccc([N+](=O)[O-])cc3)CC2)c2c1-c1ccccc1S(=O)(=O)C2	.	1	0	-4	29	-5
Cc1nc(-c2cccc(NC(=O)c3ccc(Br)o3)c2)cs1	.	0	-14	3	-13	1
O=C(CN(Cc1ccc(F)cc1)C(=O)CCC(=O)Nc1nccs1)NCC1CCCO1 (centres undefined)	.	-2	1	-4	48	7
O=c1c2c(nc3cc(-c4ccc(Br)cc4)[nH]n13)CCCC2	73*	4	-73	0	-88	-216
Cc1nnc(-c2ccccc2)c(=O)n1/N=C/c1c(O)ccc2ccccc12	27	-3	10	0	91*	-31
CCCCCCCCOC(=O)c1c(CSC(=N)N)n(C)c2cc(Br)c(OC(C)=O)cc12	100*	0	15	-8	23	-8
COc1ccc(C)cc1Nc1nc(N)c2cc(OC)c(OC)cc2n1	.	0	12	7	13	20
C/C(=C/CCC(C)[C@H]1CC[C@@]2(C)C3=C(CC[C@]12C)[C@@]1(C)CCC(=O)C(C)(C)[C@@H]1CC3)C(=O)O (some centres undefined)	74*	.	.	.	-8	.
COc1ccc(CNC(=O)C/C(C)=N/NC(=O)COc2ccc(C)cc2Br)cc1	25	-1	39	8	-37	0
SMILES	CHOP inh	UPR CHOP act	Jurkat NFkB inh	UPR XBP1 act	Gli-Sufu block	697 NFkB inh
CN(C)CCN(C(=O)/C=C/c1cccs1)c1nc2c(F)cc(F)cc2s1	106*	-3	9	-3	-3	12
Clc1cccc(Nc2ncnc3c2cnn3-c2ccccc2)c1	99*	0	-46	5	-25	-48
CS(=O)(=O)c1ccc(N2CCN(S(=O)(=O)c3cccs3)CC2)c([N+](=O)[O-])c1	.	0	11	-2	0	15
C=CCn1c(=NC(=O)c2cc(Cl)sc2Cl)sc2cc(S(N)(=O)=O)ccc21	27	1	14	4	11	21
CC(C)NC(=O)NC(=O)COC(=O)c1ccc(OC(F)(F)F)cc1	84*	-2	-4	-3	-3	13
CC(C)n1cc(/C=C/c2cc[n+](C)cc2)c2ccccc21	.	0	20	-4	71*	-18
O=C(COc1ccccc1)NCC(=O)N/N=C/C=C/c1ccccc1	13	1	10	0	-15	-11
Cc1ccc(/C=C/C(=O)N2CCC(Cc3ccccc3)CC2)cc1	87*	3	4	0	-12	-8
Cc1ccc2c(c1)c(C)c(C)n2CC(O)Cn1nnc2ccccc21 (centres undefined)	84*	6	-67	1	-33	-88
CCc1ccc(Cn2nnc(C(=O)Nc3cccc(C)c3)c2N)cc1	71*	1	-10	-2	-30	4
S=C(NCCC(c1ccccc1)c1ccccc1)Nc1cccc(Cl)c1	94*	0	-37	-3	-2	0
O=C(CSc1nnc(NC2CC2)s1)c1ccc[nH]1	.	2	-56	1	-60	-69
O=C(Nc1ncccn1)c1cc([N+](=O)[O-])cc([N+](=O)[O-])c1	-9	4	12	-2	-2	-32
Cc1ccc(NS(=O)(=O)c2c(C)[nH]c(C)c2C(=O)N2CCCCC2)cc1Cl	.	-2	-5	7	-3	14
Cc1cc(/C=C2\SC(=Nc3ccc(F)cc3)NC2=O)c(C)n1-c1ccc(S(N)(=O)=O)cc1	77*	-2	19	4	14	-18
O=C1c2ccccc2NC(c2ccc(Cl)cc2Cl)N1Cc1ccccc1 (centres undefined)	87*	3	-3	-2	1	2
O=C(CSc1ccc2nnc(CCNC(=O)c3ccc(F)cc3)n2n1)NCC1CCCO1 (centres undefined)	.	2	15	1	-2	8
O=C(COc1ccccc1)N(Cc1ccco1)c1ccc(O)cc1	26	2	4	-2	5	-5
CSCCC(NC(=O)c1ccccc1)C(=O)OCC(=O)Nc1ccc(C)c(Cl)c1 (centres undefined)	82*	-1	3	-1	2	-5
Cc1ccc(S(=O)(=O)NC(C)C(c2cccs2)N2CCN(c3ccccc3)CC2)cc1 (centres undefined)	78*	3	0	-1	8	3

Screening results deposited in PubChem by several laboratories.
